Consider four molecules from ChEMBL document CHEMBL1132712, “Bisphosphonate prodrugs: synthesis and in vitro evaluation of novel clodronic acid dianhydrides as bioreversible prodrugs of clodronate” (J Med Chem, 1999).

Tested on in one data set: not listed separately
Put plainly: The aqueous solubility in phosphate buffer. To be noted: read-out: S. The format is physicochemical. The gist of the method:
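Excess solid added to phosphate buffer (50 mM, μ = 0.15, pH 7.4) at room temperature and vortexed 30 min. pH checked and adjusted during solubilization. Suspension centrifuged and filtered (0.45 membrane). Filtrate quantified by HPLC.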
Regarding `CCCC(=O)OP(=O)([O-])C(Cl)(Cl)P(=O)([O-])OC(=O)CCC.[Na+].[Na+]`, the solubility amounted to 172 mg/mL.

For `CC(C)(C)C(=O)OP(=O)([O-])C(Cl)(Cl)P(=O)([O-])OC(=O)C(C)(C)C.[Na+].[Na+]`, the solubility was found to be 23.5 mg/mL.

Consider `CC(=O)OP(=O)([O-])C(Cl)(Cl)P(=O)([O-])OC(C)=O.[Na+].[Na+]`, for which the solubility was found to be 190 mg/mL.

On to `O=C(OP(=O)([O-])C(Cl)(Cl)P(=O)([O-])OC(=O)c1ccccc1)c1ccccc1.[Na+].[Na+]`, for which the solubility is 6 mg/mL.

Tested on in the next data set: not listed separately
Description: (§1) Rate data for enzymatic hydrolysis in 80% human serum at pH 7.4. Type of data set: ADME.
Settings: not given
For `CC(C)(C)C(=O)OP(=O)([O-])C(Cl)(Cl)P(=O)([O-])OC(=O)C(C)(C)C.[Na+].[Na+]`, the K obs turned out to be 0.0035 min⁻¹.

Tested on in the next data set: not listed separately
Put plainly: The apparent partition coefficient at pH 2.0. Type of data set: physicochemical. To be noted: octanol/water. The gist of the method:
(§2)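 1-Octanol/phosphate buffer (50 mM, μ = 0.15) at pH 2.0 or 7.4. Prodrug (0.8–1.5 mg) in 1.0 mL buffer shaken with 5.0 mL octanol, 1 h at pH 7.4 or 5 min at pH 2.0. Phases separated by centrifugation. Aqueous concentration measured by HPLC before and after shaking. Triplicate, mean reported.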
A word on the logD: it is the decadic logarithm of the distribution of all forms, ionised or not, between an organic phase and buffer at a given pH. In the case of `CCCC(=O)OP(=O)([O-])C(Cl)(Cl)P(=O)([O-])OC(=O)CCC.[Na+].[Na+]`, the logD is -1.9.

In the case of `CC(C)(C)C(=O)OP(=O)([O-])C(Cl)(Cl)P(=O)([O-])OC(=O)C(C)(C)C.[Na+].[Na+]`, the logD was -2.

In the case of `CC(=O)OP(=O)([O-])C(Cl)(Cl)P(=O)([O-])OC(C)=O.[Na+].[Na+]`, the logD was -1.4.

Regarding `O=C(OP(=O)([O-])C(Cl)(Cl)P(=O)([O-])OC(=O)c1ccccc1)c1ccccc1.[Na+].[Na+]`, the logD is -1.5.

Tested on in the next data set: not listed separately
Put plainly: The apparent partition coefficient at pH 7.4. Type of data set: physicochemical. To be noted: octanol/water. The gist of the method:
as §2
Consider `CCCC(=O)OP(=O)([O-])C(Cl)(Cl)P(=O)([O-])OC(=O)CCC.[Na+].[Na+]`, for which the logD is -2.3.

Consider `CC(C)(C)C(=O)OP(=O)([O-])C(Cl)(Cl)P(=O)([O-])OC(=O)C(C)(C)C.[Na+].[Na+]`, for which the logD is -2.3.

`CC(=O)OP(=O)([O-])C(Cl)(Cl)P(=O)([O-])OC(C)=O.[Na+].[Na+]`: the logD was -2.2.

For the molecule `O=C(OP(=O)([O-])C(Cl)(Cl)P(=O)([O-])OC(=O)c1ccccc1)c1ccccc1.[Na+].[Na+]`, the logD was -2.3.

Tested on in another data set: not listed separately
Description: (§3) Rate data for enzymatic hydrolysis in 80% human serum at pH 7.4; Completely hydrolyzed during 1 min. The format is ADME. To be noted: pH 7.4, 1 min.
For `CCCC(=O)OP(=O)([O-])C(Cl)(Cl)P(=O)([O-])OC(=O)CCC.[Na+].[Na+]`, the K obs entry is “Completely hydrolyzed during 1 min”.

Take `CC(=O)OP(=O)([O-])C(Cl)(Cl)P(=O)([O-])OC(C)=O.[Na+].[Na+]`: the K obs result is “Completely hydrolyzed during 1 min”.

With `O=C(OP(=O)([O-])C(Cl)(Cl)P(=O)([O-])OC(=O)c1ccccc1)c1ccccc1.[Na+].[Na+]`, the K obs entry is “Completely hydrolyzed during 1 min”.

The species named for another data set is Homo sapiens. The description is as §3. Type of data set: ADME, organism-based. To be noted: pH 7.4, 1 min.
For the molecule `CCCC(=O)OP(=O)([O-])C(Cl)(Cl)P(=O)([O-])OC(=O)CCC.[Na+].[Na+]`, the T1/2 result is reported as “Completely hydrolyzed during 1 min”.

Take `CC(=O)OP(=O)([O-])C(Cl)(Cl)P(=O)([O-])OC(C)=O.[Na+].[Na+]`: the T1/2 result was “Completely hydrolyzed during 1 min”.

`O=C(OP(=O)([O-])C(Cl)(Cl)P(=O)([O-])OC(=O)c1ccccc1)c1ccccc1.[Na+].[Na+]`: the T1/2 result was “Completely hydrolyzed during 1 min”.

Tested on in another data set: not listed separately
Description: Rate data in phosphate buffer at pH 7.4. Type of data set: ADME.
Settings: not given
A digest of the protocol:
(§4)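 Chemical hydrolysis at 37 °C in phosphate buffer (50 mM, μ = 0.15) at pH 2.0 or 7.4. Prodrug (12 mg) dissolved in preheated buffer. Samples withdrawn at intervals and assayed by HPLC. Pseudo-first-order rate constants calculated from the buffer hydrolysis data.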
The half-life is how long it takes for the measured level to halve. `CCCC(=O)OP(=O)([O-])C(Cl)(Cl)P(=O)([O-])OC(=O)CCC.[Na+].[Na+]` gave a K obs of 0.00037 min⁻¹ and a half-life of 31.3 h.

As to `CC(C)(C)C(=O)OP(=O)([O-])C(Cl)(Cl)P(=O)([O-])OC(=O)C(C)(C)C.[Na+].[Na+]`, the K obs is 0.000015 min⁻¹ and the half-life is 790 h.

`CC(=O)OP(=O)([O-])C(Cl)(Cl)P(=O)([O-])OC(C)=O.[Na+].[Na+]` gave a K obs of 0.00076 min⁻¹ and a half-life of 15.2 h.

Molecule `O=C(OP(=O)([O-])C(Cl)(Cl)P(=O)([O-])OC(=O)c1ccccc1)c1ccccc1.[Na+].[Na+]` showed a K obs of 0.000049 min⁻¹ and a half-life of 235 h.

Tested on in another data set: not listed separately
Description: Rate data in phosphate buffer at pH 2.0. The format is ADME.
Settings: not given
A digest of the protocol:
as §4
In turn, `CCCC(=O)OP(=O)([O-])C(Cl)(Cl)P(=O)([O-])OC(=O)CCC.[Na+].[Na+]` gave a K obs of 0.014 min⁻¹ and a half-life of 0.817 h.

Take `CC(C)(C)C(=O)OP(=O)([O-])C(Cl)(Cl)P(=O)([O-])OC(=O)C(C)(C)C.[Na+].[Na+]`: the K obs stood at 0.0013 min⁻¹ and the half-life is 8.6 h.

As for `CC(=O)OP(=O)([O-])C(Cl)(Cl)P(=O)([O-])OC(C)=O.[Na+].[Na+]`, the K obs was 0.016 min⁻¹ and the half-life was 0.75 h.

`O=C(OP(=O)([O-])C(Cl)(Cl)P(=O)([O-])OC(=O)c1ccccc1)c1ccccc1.[Na+].[Na+]`: the K obs stood at 0.00004 min⁻¹ and the half-life was 286 h.

Tested on in the next data set: not listed separately
The description is as §1.
Settings: not given
The format is ADME, organism-based.
In turn, `CC(C)(C)C(=O)OP(=O)([O-])C(Cl)(Cl)P(=O)([O-])OC(=O)C(C)(C)C.[Na+].[Na+]` gave a half-life of 3.3 h.
